# Reference: PubChem BioAssay AID1885 (Broad Institute, 2009)
# Among all 300,000 compounds or so, about 4,400 (1.5%) were called active.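 How the source made its calls: active means mean inhibition across valid replicates above about 55% (limit read from the data); inconclusive means mean below that limit but half or more replicates reach it; inactive means mean below it, under half of replicates reach it.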 This excerpt belongs to a sample that is enriched for actives.
# Assay: Trypanosoma cruzi replication blockers in host cells – luminescence, NIH3T3 host cells, primary screen (AID 1885);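 further: signal also drops with host cell toxicity which is not excluded here; 0% = plate median of DMSO wells and 100% = zero luminescence signal; higher percent means less beta-gal luminescence so fewer parasites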
# Conditions: T. cruzi beta-gal in NIH3T3, luminescence, 90 h; active compounds read high; concentration not given here
# Procedure, shortened: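 System: mouse NIH/3T3 fibroblasts infected with β-gal-expressing T. cruzi Tulahuen C4 / Input: NIH/3T3 cells, 5,000 per well / Buffer or medium: Low-serum DMEM with 2% FBS / Probe or stimulus: 5000 reporter trypomastigotes per well / Schedule: ≥90 h infection period, 3 h prior cell attachment / Measured by: GalScreen luminescence, 60 min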
row,Structure (SMILES),inhibition
1,CC(C)Oc1cccc(C(=O)C2CCCN(C3CCOCC3)C2)c1 (stereo not given),-14% (inactive)
2,CCN1CC2C3CCC(C)(O3)C2C1 (stereo not given),-4.25% (inactive)
3,C[C@@]1([C@@H](NP(=O)(c2ccccc2)c2ccccc2)c2ccccc2)C[C@H]1CCO,1% (inactive)
4,CCOc1ccc(-c2cc(C)[n+](CCN(CC)CC)c(-c3ccc(OCC)cc3)c2)cc1,64.1% (active)
5,O=C(NCC(c1cccnc1)N1CCN(c2ccccc2)CC1)Oc1ccccc1 (stereo not given),64.2% (active)
6,Cc1ccc(C2CN(C)CC2C(=O)c2ccc(F)cc2)cc1 (stereo not given),-5.25% (inactive)
7,Cc1ccc(C)c(NC2=NCCCS2)c1,8.9% (inactive)
8,CCOP(=O)(OCC)C(NC(=O)NC)C(N)=O (stereo not given),2.29% (inactive)
9,COc1cccc(CN2CCCC(C(=O)c3ccccc3SC)C2)c1O (stereo not given),0.0491% (inactive)
10,CC1=C(C(=O)Nc2ccccc2)SCCO1,-24.2% (inactive)
11,O=C1N=c2ccccc2=C/C1=C\c1c(O)[nH]c(=S)[nH]c1=O,-14% (inactive)
12,CCC/C(=N\O)c1c[nH]c2ccccc12,-2.44% (inactive)
13,CCOc1ccc(CN(CCCl)CCCl)cc1C(=O)OC,-1.04% (inactive)
14,Cc1ccc(-c2nn(CCC#N)cc2C(=O)O)cc1C,-14.3% (inactive)
15,COc1ccc(CNCCc2ccc3c(c2)OCO3)c(OC)c1OC,50.2% (inactive)
16,COc1ccc(CNCCc2c[nH]c3ccccc23)cc1OC,8.16% (inactive)
17,CN1CCC(OC(=O)c2cccc(F)c2)CC1,58.3% (active)
18,CCc1nc2ccccc2c(=O)n1-c1cccc(OC)c1,-3.64% (inactive)

row,Structure (SMILES),inhibition
1,CCCCCCCCCCCCn1ccc(=N)cc1,58.9% (active)
2,CC(=O)c1c(O)n(C2CCCCCC2)c(=O)[nH]c1=O,-10.9% (inactive)
3,COC(=O)C(c1ccccc1)N1CCCCCC1 (stereo not given),-2.88% (inactive)
4,COc1cccc(OC)c1C(=O)NC(=S)N1C[C@H]2C[C@H](C1)c1cccc(=O)n1C2,0.307% (inactive)
5,COc1ccccc1-n1c(O)c(C=NC2CC2)c(=O)[nH]c1=O,-10.6% (inactive)
6,CC1=CC(=Cc2sc3ccccc3[n+]2C)C=C(C)O1,81.1% (active)
7,COc1ccc(-n2c(O)c(C(C)=Nc3ccc4c(c3)CCC4)c(=O)[nH]c2=O)cc1,-27.7% (inactive)
8,O=C(NC(c1ccc(Cl)cc1)P(=O)(Oc1ccccc1)Oc1ccccc1)OCc1ccccc1 (stereo not given),12.3% (inactive)
9,COc1ccc(N2C(=O)/C(=C/c3ccco3)C(=O)NC2=S)cc1,-2.75% (inactive)
10,CN1C2C=C(N(C(=O)c3ccc(Cl)cc3)c3ccccc3)CC1CC2 (stereo not given),9.22% (inactive)
11,c1ccc(CCN2CCC3(CC2)OCCO3)cc1,8.57% (inactive)
12,COc1ccc(Br)cc1CNCCc1cccc(Cl)c1,56.8% (active)
13,O=C(c1ccccc1[N+](=O)[O-])N1CCC2(CC1)OCCO2,-12.5% (inactive)
14,C=CCN1C(=O)NC(=O)/C(=C/c2ccc(OCC(=O)Nc3ccc(C)cc3)cc2)C1=O,12.8% (inactive)
15,CC(C)c1ccc(-n2c(O)c(/C=N/N3CCOCC3)c(=O)[nH]c2=S)cc1,-9.55% (inactive)
16,COc1cc(C(c2c(O)c3ccccc3oc2=O)c2c(C)n(C)n(-c3ccccc3)c2=O)ccc1O (stereo not given),-33% (inactive)
17,COc1ccccc1N1CCN(C(CNC(=O)Oc2ccccc2)c2cccnc2)CC1 (stereo not given),61.2% (active)
